Measured values published in ChEMBL document CHEMBL4145471, “New 1,5 and 2,5-disubstituted tetrazoles-dependent activity towards surface barrier of Candida albicans” (Eur J Med Chem, 2018).

Key:
[1] = test system: Caco-2; experiment: Cytotoxicity against human Caco2 cells assessed as reduction in cell viability at 256 ug/ml after 18 hrs by XTT assay ralative to control; format: cell-based; conditions: caco-2, 18 h
Outline: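 Caco-2 cells were exposed to compound at 256, 16 or 0.0313 µg/mL for 18 h, then given XTT reagent for 4–6 h. Absorbance was read at 475 nm with a 660 nm reference, and viability and toxicity were expressed as %. CC50 was taken as the concentration giving 50% viability loss. Means ± SD of three independent experiments, samples in duplicate.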

[2] = test system: Candida albicans; experiment: Synergistic antifungal activity against Candida albicans ATCC 90028 at 80 ug/ml after 48 hrs in presence of 2.5 ug/ml fluconazol by checkerboard assay relative to control; format: functional
Outline: (§1)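 Checkerboard microdilution (M27-A3) on C. albicans ATCC 90028 in RPMI 1640: fluconazole (80-1.25 µg/mL) crossed with tetrazole (80-1.25 µg/mL final), incubated at 35°C for 48 h. Growth by OD405 at 18 and 48 h, endpoint taken as 100% inhibition. FIC index = sum of the two agents' FICs; <1 synergism, >1 antagonism.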

[3] = test system: Candida albicans; experiment: Antifungal activity against Candida albicans ATCC 90028 assessed as metabolic activity at 40 ug/ml after 48 hrs in presence of 40 ug/ml fluconazol by XTT assay relative to control; conditions: ATCC 90028, 48 h
[4] = test system: Candida albicans; experiment: Synergistic antifungal activity against Candida albicans ATCC 90028 at 2.5 ug/ml after 48 hrs in presence of 2.5 ug/ml fluconazol by checkerboard assay relative to control; format: functional; conditions: ATCC 90028, 48 h, read-out: GI; outline: as §1
[5] = test system: Candida albicans; experiment: Antifungal activity against Candida albicans ATCC 90028 assessed as metabolic activity at 20 ug/ml after 48 hrs in presence of 80 ug/ml fluconazol by XTT assay relative to control
[6] = test system: Candida albicans; experiment: Synergistic antifungal activity against Candida albicans ATCC 90028 at 80 ug/ml after 48 hrs in presence of 10 ug/ml fluconazol by checkerboard assay relative to control; format: functional
Outline: (§2)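 Checkerboard in C. albicans ATCC 90028, inoculum prepared per CLSI M27-A3 in RPMI. Fluconazole serially diluted 80-1.25 µg/mL across the plate against the partner compound at 80-1.25 µg/mL final. Incubated 48 h at 35°C. Metabolic activity read by XTT reduction at 475 nm (660 nm reference), given as % of the untreated growth control.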

[7] = test system: Candida albicans; experiment: Synergistic antifungal activity against Candida albicans ATCC 90028 at 40 ug/ml after 48 hrs in presence of 2.5 ug/ml fluconazol by checkerboard assay relative to control; format: functional; outline: as §1
[8] = test system: Candida albicans; experiment: Antifungal activity against Candida albicans ATCC 90028 at 8 ug/ml after 18 hrs relative to control; format: functional
Outline: (§3)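 Planktonic broth microdilution per M27-A3 in MOPS-buffered RPMI 1640 (pH 7.0), final inoculum 1.8×10^3 cells/mL, compounds 0.0313–16 µg/mL from 1600 µg/mL stocks in ethanol or DMSO. Incubated at 35°C without agitation; OD405 read at 18 and 48 h. % inhibition was derived from test, sterility (no inoculum) and solvent growth-control wells. Amphotericin B at 0.5 µg/mL served as the 100% control.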

[9] = test system: Candida albicans; experiment: Antifungal activity against Candida albicans ATCC 90028 assessed as metabolic activity at 80 ug/ml after 48 hrs in presence of 10 ug/ml fluconazol by XTT assay relative to control
[10] = test system: Candida albicans; experiment: Antifungal activity against Candida albicans ATCC 90028 at 0.0313 ug/ml after 48 hrs relative to control; format: functional
[11] = test system: Candida albicans; experiment: Antifungal activity against Candida albicans ATCC 90028 at 2 ug/ml after 18 hrs relative to control; format: functional; outline: as §3
[12] = test system: Candida albicans; experiment: Antifungal activity against Candida albicans ATCC 90028 at 16 ug/ml after 48 hrs relative to control; format: functional; outline: as §3
[13] = test system: Candida albicans; experiment: Antifungal activity against Candida albicans ATCC 90028 at 16 ug/ml after 18 hrs relative to control; format: functional; outline: as §3
[14] = test system: Candida albicans; experiment: Antifungal activity against Candida albicans ATCC 90028 assessed as inhibition of metabolic activity at 2.5 ug/ml after 48 hrs in presence of 20 ug/ml fluconazol by XTT assay relative to control; format: functional; conditions: values are per cent of control
Outline: (§4)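 C. albicans ATCC 90028 in checkerboard: fluconazole serial dilutions (80-1.25 µg/mL) crossed with tetrazole (80-1.25 µg/mL final), M27-A3 inoculum in RPMI 1640, 35°C for 48 h. Metabolic activity measured by XTT reduction, read at 475 nm (660 nm reference). Activity expressed relative to untreated growth control absorbance.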

[15] = test system: Candida albicans; experiment: Antifungal activity against Candida albicans ATCC 90028 assessed as inhibition of metabolic activity at 5 ug/ml after 48 hrs in presence of 2.5 ug/ml fluconazol by XTT assay relative to control; format: functional; conditions: values are per cent of control; outline: as §4
[16] = test system: Candida albicans; experiment: Antifungal activity against Candida albicans ATCC 90028 at 4 ug/ml after 48 hrs relative to control; format: functional; outline: as §3
[17] = test system: Candida albicans; experiment: Antifungal activity against Candida albicans ATCC 90028 at 0.0625 ug/ml after 48 hrs relative to control; format: functional; outline: as §3
[18] = test system: Candida albicans; experiment: Antifungal activity against Candida albicans ATCC 90028 assessed as inhibition of metabolic activity at 5 ug/ml after 48 hrs in presence of 5 ug/ml fluconazol by XTT assay relative to control; format: functional; conditions: ATCC 90028, 48 h, values are per cent of control
Outline: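 Checkerboard against strain ATCC 90028, inoculum per M27-A3: fluconazole 80-1.25 µg/mL on one axis, tetrazole 80-1.25 µg/mL on the other. Plates at 35°C for 48 h, then XTT metabolic reduction read at 475 nm (660 nm reference). Activity is the drop in mean absorbance against untreated growth control. FICs and their summed FIC index are taken at 50% reduction in metabolic activity.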

[19] = test system: Candida albicans; experiment: Synergistic antifungal activity against Candida albicans ATCC 90028 at 2.5 ug/ml after 48 hrs in presence of 80 ug/ml fluconazol by checkerboard assay relative to control; format: functional; outline: as §1
[20] = test system: Candida albicans; experiment: Synergistic antifungal activity against Candida albicans ATCC 90028 at 10 ug/ml after 48 hrs in presence of 80 ug/ml fluconazol by checkerboard assay relative to control; format: functional; outline: as §2
[21] = test system: Candida albicans; experiment: Antifungal activity against Candida albicans ATCC 90028 assessed as metabolic activity at 40 ug/ml after 48 hrs in presence of 80 ug/ml fluconazol by XTT assay relative to control
[22] = test system: Candida albicans; experiment: Synergistic antifungal activity against Candida albicans ATCC 90028 at 2.5 ug/ml after 48 hrs in presence of 20 ug/ml fluconazol by checkerboard assay relative to control; format: functional; outline: as §1
[23] = test system: Candida albicans; experiment: Antifungal activity against Candida albicans ATCC 90028 assessed as metabolic activity at 40 ug/ml after 48 hrs in presence of 2.5 ug/ml fluconazol by XTT assay relative to control

SMILES	Activity [1] [%]	growth inhibition (GI) [2] [%]	Metabolic activity at 40 µg/mL [3] [%]	inhibition of growth at 2.5 µg/mL [4] [%]	Metabolic activity [5] [%]	growth inhibition (GI) [6] [%]	growth inhibition (GI) [7] [%]	Activity [8] [%]	Metabolic activity [9] [%]	Activity [10] [%]	Activity [11] [%]	Activity [12] [%]	Activity [13] [%]	residual activity [14] [%]	residual activity [15] [%]	Activity [16] [%]	Activity [17] [%]	residual activity at 5 µg/mL [18] [%]	growth inhibition (GI) [19] [%]	growth inhibition (GI) [20] [%]	further results
Cc1ccc(-c2nnn(CCCN3CCOCC3)n2)cc1	13.04	99.54	95.3	98.5	69.42	99.8	99.77	99.97	11.87	99.56	95.72	99.44	99.87	86.25	100	99.45	99.03	100	99.19	99.21	Metabolic activity [21]: 66.33%; growth inhibition (GI) [22]: 98.82%; Metabolic activity [23]: 26.03%
CCOC(=O)CCn1nnc(-c2ccccc2)n1	45.49	99.77	100	99.8	94.76	99.84	99.74	99.01	52.64	99.12	99.35	99.65	99.95	67.39	80.73	99.68	99.12	100	99.54	99.49	Metabolic activity [21]: 55.99%; growth inhibition (GI) [22]: 99.52%; Metabolic activity [23]: 61.61%
ClCCCn1nnnc1-c1ccccc1Cl	63.27	99.67	100	99.4	81.77	99.78	99.14	99.44	73.98	99.38	97.4	99.39	99.62	68.53	68.03	99.41	99.34	100	99.49	99.43	Metabolic activity [21]: 63.62%; growth inhibition (GI) [22]: 99.53%; Metabolic activity [23]: 75.66%
